Test results taken from ChEMBL document CHEMBL4706742, “Induction of Apoptosis in Cancer Cells by Glutathione Transferase Inhibitor Mediated Hydrophobic Tagging Molecules” (2021).
Each block holds one compound with its values, some of them ahead of it. The source made the active and inactive calls. The rule behind the calls is not given here.

What was measured:
[1] = molecular target: Glutathione S-transferase P (Homo sapiens) (UniProt P09211); assay: Inhibition of recombinant human N-terminal His-tagged GSTP1 (1 to 210 residues) expressed in Escherichia coli at 100 uM using reduced GSH as substrate measured after 0.5 hrs by CDNB assay
Outline: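 GSTP catalytic activity followed via GSH–CDNB conjugation, read as absorbance at 340 nm specific to the conjugate. Compounds tested up to 100 μM.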

[2] = molecular target: Glutathione S-transferase P (Homo sapiens) (UniProt P09211); assay: Induction of GSTP1 degradation in human HeLa cells at 40 to 80 uM measured after 3 hrs by Western blot analysis; type: cell-based; conditions: dose 40-80 µM
Outline: (§1)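 GSTP protein in whole-cell lysates, detected by Western blot with specific antibodies after 3 h compound exposure. HeLa (high GSTP expression) treated at 40 or 80 μM or over a dose range; A549 and HT1080 cells (high or medium GSTP) also tested. Blots representative of three independent experiments.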

[3] = molecular target: Glutathione S-transferase P (Homo sapiens) (UniProt P09211); assay: Induction of GSTP1 degradation in human HeLa cells at 40 uM measured after 3 hrs by Western blot analysis relative to control; type: cell-based; outline: as §1
[4] = molecular target: Glutathione S-transferase P (Homo sapiens) (UniProt P09211); assay: Induction of GSTP1 degradation in human HeLa cells measured after 3 hrs by Western blot analysis; type: cell-based; outline: as §1
[5] = molecular target: Glutathione S-transferase P (Homo sapiens) (UniProt P09211); assay: Induction of GSTP1 degradation in human HeLa cells measured after 3 hrs in presence of protein synthesis inhibitor cycloheximide by Western blot analysis; type: cell-based
Outline: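 HeLa cells pretreated with cycloheximide, then exposed to compound over a dose range for 3 h. GSTP in total lysates read by Western blot with specific antibodies. Blots representative of three independent experiments.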

[6] = molecular target: Glutathione S-transferase P (Homo sapiens) (UniProt P09211); assay: Induction of GSTP1 degradation in human A549 cells at 5 to 80 uM measured after 3 hrs by Western blot analysis; type: cell-based; conditions: dose 5-80 µM; outline: as §1
[7] = molecular target: Glutathione S-transferase P (Homo sapiens) (UniProt P09211); assay: Induction of GSTP1 degradation in human HT-1080 cells at 5 to 80 uM measured after 3 hrs by Western blot analysis; type: cell-based; conditions: dose 5-80 µM; outline: as §1
[8] = molecular target: Glutathione S-transferase P (Homo sapiens) (UniProt P09211); assay: Induction of GSTP1 degradation in human HeLa cells at 80 uM measured after 3 hrs in presence of 20S proteasome inhibitor bortezomib by Western blot analysis; type: cell-based
Outline: (§2)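 HeLa cells cotreated with test compound plus bortezomib (20S proteasome inhibitor), PYR-41 (E1 ubiquitin-activating enzyme inhibitor) or bafilomycin A1 (V-ATPase inhibitor, blocks autophagosome–lysosome fusion). GSTP in total cell lysates then detected by Western blot with specific antibodies. Representative of three independent experiments.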

[9] = molecular target: Glutathione S-transferase P (Homo sapiens) (UniProt P09211); assay: Induction of GSTP1 degradation in human HeLa cells at 80 uM measured after 3 hrs in presence of ubiquitin activating enzyme E1 inhibitor PYR-41 by Western blot analysis; type: cell-based; outline: as §2
[10] = molecular target: Glutathione S-transferase P (Homo sapiens) (UniProt P09211); assay: Induction of GSTP1 degradation in human HeLa cells at 80 uM measured after 3 hrs in presence of vacuolar type H (+)-ATPase inhibitor bafilomycin A1 by Western blot analysis; type: cell-based; outline: as §2
[11] = molecular target: Glutathione S-transferase P (Homo sapiens) (UniProt P09211); assay: Induction of GSTP1 degradation in human HeLa cells assessed as increase in JNK phosphorylation at 5 to 80 uM measured after 3 hrs by Western blot analysis; type: cell-based; conditions: dose 5-80 µM
Outline: (§3)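 HeLa cells exposed to compound for 3 h. Total cell lysates probed by Western blot with specific antibodies for phospho-JNK, phospho-c-Jun and total JNK. Total JNK bands quantified by densitometry. Representative of three independent experiments.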

[12] = molecular target: Glutathione S-transferase P (Homo sapiens) (UniProt P09211); assay: Induction of GSTP1 degradation in human HeLa cells assessed as increase in c-Jun phosphorylation at 5 to 80 uM measured after 3 hrs by Western blot analysis; type: cell-based; conditions: dose 5-80 µM; outline: as §3
[13] = molecular target: Glutathione S-transferase P (Homo sapiens) (UniProt P09211); assay: Induction of GSTP1 degradation in human HeLa cells assessed as reduction in total JNK expression at 20 to 80 uM measured after 3 hrs by Western blot analysis; type: cell-based; conditions: dose 20-80 µM; outline: as §3
HeLa [14] = assay: Induction of reactive oxygen species generation in human HeLa cells measured after 3 hrs by DCFH-DA staining based fluorescence laser confocal microscopic analysis; type: functional, cell-based; conditions: dose 5-80 µM
Outline: (§4)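 HeLa cells loaded with DCFH-DA fluorescent ROS probe after treatment at the indicated concentrations. Fluorescence read at Ex/Em 488/525 by laser confocal microscopy. Rosup 50 μg/mL served as positive control.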

HeLa [15] = assay: Induction of apoptosis in human HeLa cells measured after 3 hrs by Annexin V-FITC/propidium iodide staining based flow cytometry; type: functional, cell-based
HeLa [16] = assay: Induction of apoptosis in human HeLa cells assessed as viable cells at 10 uM measured after 3 hrs by Annexin V-FITC/propidium iodide staining based flow cytometry (reference value: 91.43%); type: functional; conditions: read-out: Activity
HeLa [17] = assay: Induction of apoptosis in human HeLa cells assessed as early apoptotic cells at 10 uM measured after 3 hrs by Annexin V-FITC/propidium iodide staining based flow cytometry (reference value: 4.37%); type: functional
HeLa [18] = assay: Induction of apoptosis in human HeLa cells assessed as late apoptotic cells at 10 uM measured after 3 hrs by Annexin V-FITC/propidium iodide staining based flow cytometry (reference value: 3.59%); type: functional
HeLa [19] = assay: Induction of apoptosis in human HeLa cells assessed as necrotic cells at 10 uM measured after 3 hrs by Annexin V-FITC/propidium iodide staining based flow cytometry (reference value: 0.61%); type: functional
HeLa [20] = assay: Induction of apoptosis in human HeLa cells assessed as viable cells at 20 uM measured after 3 hrs by Annexin V-FITC/propidium iodide staining based flow cytometry (reference value: 91.43%); type: functional; conditions: read-out: Activity
HeLa [21] = assay: Induction of apoptosis in human HeLa cells assessed as early apoptotic cells at 20 uM measured after 3 hrs by Annexin V-FITC/propidium iodide staining based flow cytometry (reference value: 4.37%); type: functional
HeLa [22] = assay: Induction of apoptosis in human HeLa cells assessed as late apoptotic cells at 20 uM measured after 3 hrs by Annexin V-FITC/propidium iodide staining based flow cytometry (reference value: 3.59%); type: functional
HeLa [23] = assay: Induction of apoptosis in human HeLa cells assessed as necrotic cells at 20 uM measured after 3 hrs by Annexin V-FITC/propidium iodide staining based flow cytometry (reference value: 0.61%); type: functional
HeLa [24] = assay: Induction of apoptosis in human HeLa cells assessed as viable cells at 40 uM measured after 3 hrs by Annexin V-FITC/propidium iodide staining based flow cytometry (reference value: 91.43%); type: functional; conditions: read-out: Activity
HeLa [25] = assay: Induction of apoptosis in human HeLa cells assessed as early apoptotic cells at 40 uM measured after 3 hrs by Annexin V-FITC/propidium iodide staining based flow cytometry (reference value: 4.37%); type: functional
HeLa [26] = assay: Induction of apoptosis in human HeLa cells assessed as late apoptotic cells at 40 uM measured after 3 hrs by Annexin V-FITC/propidium iodide staining based flow cytometry (reference value: 3.59%); type: functional
HeLa [27] = assay: Induction of apoptosis in human HeLa cells assessed as necrotic cells at 40 uM measured after 3 hrs by Annexin V-FITC/propidium iodide staining based flow cytometry (reference value: 0.61%); type: functional
HeLa [28] = assay: Induction of apoptosis in human HeLa cells assessed as viable cells at 80 uM measured after 3 hrs by Annexin V-FITC/propidium iodide staining based flow cytometry (reference value: 91.43%); type: functional; conditions: read-out: Activity
HeLa [29] = assay: Induction of apoptosis in human HeLa cells assessed as early apoptotic cells at 80 uM measured after 3 hrs by Annexin V-FITC/propidium iodide staining based flow cytometry (reference value: 4.37%); type: functional
HeLa [30] = assay: Induction of apoptosis in human HeLa cells assessed as late apoptotic cells at 80 uM measured after 3 hrs by Annexin V-FITC/propidium iodide staining based flow cytometry (reference value: 3.59%); type: functional
HeLa [31] = assay: Induction of apoptosis in human HeLa cells assessed as necrotic cells at 80 uM measured after 3 hrs by Annexin V-FITC/propidium iodide staining based flow cytometry (reference value: 0.61%); type: functional
[32] = molecular target: Glutathione S-transferase P (Homo sapiens) (UniProt P09211); assay: Induction of GSTP1 degradation in human HeLa cells at 80 uM measured after 3 hrs by Western blot analysis; type: cell-based; outline: as §1
[33] = molecular target: Glutathione S-transferase P (Homo sapiens) (UniProt P09211); assay: Induction of GSTP1 degradation in human HeLa cells at 5 to 80 uM measured after 3 hrs by Western blot analysis; type: cell-based; conditions: dose 5-80 µM; outline: as §1
[34] = molecular target: Glutathione S-transferase P (Homo sapiens) (UniProt P09211); assay: Induction of GSTP1 degradation in human A549 cells at 40 to 80 uM measured after 3 hrs by Western blot analysis; type: cell-based; conditions: dose 40-80 µM; outline: as §1
[35] = molecular target: Glutathione S-transferase P (Homo sapiens) (UniProt P09211); assay: Induction of GSTP1 degradation in human HT-1080 cells at 40 to 80 uM measured after 3 hrs by Western blot analysis; type: cell-based; conditions: dose 40-80 µM; outline: as §1
HeLa [36] = assay: Induction of reactive oxygen species generation in human HeLa cells at 80 uM measured after 3 hrs by DCFH-DA staining based fluorescence laser confocal microscopic analysis; type: functional, cell-based; outline: as §4

Chain of Glutathione S-transferase P (Homo sapiens) (P09211 2-210 limits assumed): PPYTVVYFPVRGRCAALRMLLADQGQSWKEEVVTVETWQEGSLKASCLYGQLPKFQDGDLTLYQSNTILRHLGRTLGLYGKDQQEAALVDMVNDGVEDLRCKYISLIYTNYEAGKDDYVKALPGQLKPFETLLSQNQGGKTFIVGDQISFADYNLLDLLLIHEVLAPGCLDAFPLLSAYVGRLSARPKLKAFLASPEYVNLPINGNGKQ

Compound: C=C(CC)C(=O)c1ccc(OCC(=O)OCCOC23CC4CC(CC(C4)C2)C3)c(Cl)c1Cl
inhibition [1]: Active | Activity [2]: inactive

Compound: C=C(CC)C(=O)c1ccc(OCC(=O)NCCCCCCNC(=O)CC23CC4CC(CC(C4)C2)C3)c(Cl)c1Cl
inhibition [1]: Active | Activity [2]: Active

Compound: C=C(CC)C(=O)c1ccc(OCC(=O)NCCCCNC(=O)CC23CC4CC(CC(C4)C2)C3)c(Cl)c1Cl
inhibition [1]: Active | Activity [2]: Active | Activity [3]: 80% | Activity [4]: Dose-dependent effect | Activity [5]: Dose-dependent effect | Activity [6]: Active | Activity [7]: Active | Activity [8]: inactive | Activity [9]: inactive | Activity [10]: inactive | Activity [11]: Active | Activity [12]: Active | Activity [13]: Active | Activity (HeLa [14]): Dose-dependent effect | Activity (HeLa [15]): Dose-dependent effect | viability at 10 µM (HeLa [16]): 92.5% | Activity (HeLa [17]): 3.28% | Activity (HeLa [18]): 3.7% | Activity (HeLa [19]): 0.49% | viability at 20 µM (HeLa [20]): 57% | Activity (HeLa [21]): 15.48% | Activity (HeLa [22]): 26.61% | Activity (HeLa [23]): 0.93% | viability at 40 µM (HeLa [24]): 45% | Activity (HeLa [25]): 19.7% | Activity (HeLa [26]): 34.59% | Activity (HeLa [27]): 0.75% | viability at 80 µM (HeLa [28]): 20.5% | Activity (HeLa [29]): 18.03% | Activity (HeLa [30]): 61.27% | Activity (HeLa [31]): 0.23%

Compound: C=C(CC)C(=O)c1ccc(OCC(=O)OCCOCCOCCOCCOC23CC4CC(CC(C4)C2)C3)c(Cl)c1Cl
inhibition [1]: Active | Activity [2]: inactive

Compound: C=C(CC)C(=O)c1ccc(OCC(=O)OCCOCCOCCOC23CC4CC(CC(C4)C2)C3)c(Cl)c1Cl
inhibition [1]: Active | Activity [2]: inactive

Compound: C=C(CC)C(=O)c1ccc(OCC(=O)NC23CC4CC(CC(C4)C2)C3)c(Cl)c1Cl
inhibition [1]: Active | Activity [2]: Active

Compound: C=C(CC)C(=O)c1ccc(OCC(=O)OCCOCCOC23CC4CC(CC(C4)C2)C3)c(Cl)c1Cl
inhibition [1]: Active | Activity [2]: inactive

Compound: C=C(CC)C(=O)c1ccc(OCC(=O)O)c(Cl)c1Cl [ETHACRYNIC ACID]
Activity (HeLa [36]): inactive | viability at 80 µM (HeLa [28]): 84.3% | Activity (HeLa [29]): 3.67% | Activity (HeLa [30]): 10.3% | Activity (HeLa [31]): 1.72%

Continued, values first:

inhibition [1]: Active | Activity [2]: Active
Compound: C=C(CC)C(=O)c1ccc(OCC(=O)NCCNC(=O)CC23CC4CC(CC(C4)C2)C3)c(Cl)c1Cl

Activity [32]: Active
Compound: C=C(CC)C(=O)c1ccc(OCC(=O)NCCCCCCNC(=O)OC(C)(C)C)c(Cl)c1Cl

Activity [33]: inactive | Activity [34]: inactive | Activity [35]: inactive
Compound: C=C(CC)C(=O)c1ccc(OCC(=O)NCCNC(=O)OC(C)(C)C)c(Cl)c1Cl
